Laboratory results published in publication PMC7729281 (Biochemistry, 2020).
Where “and” joins values, the source holds several entries; their conditions need not be identical. Equal entries are not always repeated. Where two headings read alike, the source gives them in different places. Each block holds one molecule with its values, some of them ahead of it.

Experiments:
M2-polarized macrophages = M2-polarized macrophages challenged by inhibitor ref 44; cited from earlier work
h12-LOX [1] = target: T1, h12-LOX (Homo sapiens, UniProt P18054); experiment: Steady-state kinetics of h12-LOX
T1 sequence (P18054 1-663): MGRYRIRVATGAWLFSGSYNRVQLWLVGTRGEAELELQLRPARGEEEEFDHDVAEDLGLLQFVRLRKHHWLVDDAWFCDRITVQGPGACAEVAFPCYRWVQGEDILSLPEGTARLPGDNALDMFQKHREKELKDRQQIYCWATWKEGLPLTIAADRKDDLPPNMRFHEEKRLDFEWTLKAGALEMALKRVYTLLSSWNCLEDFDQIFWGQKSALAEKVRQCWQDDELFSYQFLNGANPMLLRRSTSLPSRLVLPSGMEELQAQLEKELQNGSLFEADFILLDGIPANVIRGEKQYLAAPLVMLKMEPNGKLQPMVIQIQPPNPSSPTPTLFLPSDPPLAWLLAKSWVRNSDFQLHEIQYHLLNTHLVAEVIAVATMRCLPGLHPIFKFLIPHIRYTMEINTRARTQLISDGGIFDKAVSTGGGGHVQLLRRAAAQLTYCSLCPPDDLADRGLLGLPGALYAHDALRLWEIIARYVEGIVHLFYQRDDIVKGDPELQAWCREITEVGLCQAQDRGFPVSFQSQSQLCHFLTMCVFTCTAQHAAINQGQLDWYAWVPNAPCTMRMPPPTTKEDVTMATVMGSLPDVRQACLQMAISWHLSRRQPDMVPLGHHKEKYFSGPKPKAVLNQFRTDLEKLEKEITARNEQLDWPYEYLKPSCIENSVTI

h15-LOX-1 [2] = target: T2, h15-LOX-1 (Homo sapiens, UniProt P16050); experiment: Steady-state kinetics of h15-LOX-1; conditions: for fold difference of kcat/KM: h15-LOX-1, kcat/KM of enzyme with DHA set to 1 (Table 5)
T2 sequence (P16050 1-662): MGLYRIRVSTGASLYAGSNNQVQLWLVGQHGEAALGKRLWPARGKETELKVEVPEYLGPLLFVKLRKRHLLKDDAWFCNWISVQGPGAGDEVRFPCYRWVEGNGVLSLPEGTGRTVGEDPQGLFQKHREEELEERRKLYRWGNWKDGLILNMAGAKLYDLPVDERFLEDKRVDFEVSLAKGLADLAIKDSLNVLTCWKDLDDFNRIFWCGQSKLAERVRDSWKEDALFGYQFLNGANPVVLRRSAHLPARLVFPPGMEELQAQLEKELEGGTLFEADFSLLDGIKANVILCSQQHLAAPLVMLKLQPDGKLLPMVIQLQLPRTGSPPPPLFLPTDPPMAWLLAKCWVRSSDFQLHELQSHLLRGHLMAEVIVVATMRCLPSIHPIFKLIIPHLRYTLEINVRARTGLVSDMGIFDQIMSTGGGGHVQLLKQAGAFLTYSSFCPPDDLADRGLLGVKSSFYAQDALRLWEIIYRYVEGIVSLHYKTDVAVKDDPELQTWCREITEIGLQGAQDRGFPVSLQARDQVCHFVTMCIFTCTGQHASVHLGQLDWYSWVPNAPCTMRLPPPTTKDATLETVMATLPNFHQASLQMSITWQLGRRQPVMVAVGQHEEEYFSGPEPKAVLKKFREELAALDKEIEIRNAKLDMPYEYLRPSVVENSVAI

h15-LOX-1 [3] = target: T2, h15-LOX-1; experiment: Product analysis of h15-LOX-1 reactions; type: biochemical
Method in brief: (§1)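 h15-LOX-1 (0.125 μM, pH 7.5) or h12-LOX (0.300 μM, pH 8.0) was reacted in 25 mM HEPES at room temperature under ambient O2. Substrates were 10 μM DHA for 1 min (monitored at 234 nm) or 1 μM 14S-HpDHA for 20 min (h15-LOX-1) or 1 h (h12-LOX) (monitored at 270 nm). Reactions were quenched with acetic acid, spiked with d5-maresin-1, extracted into DCM and background-subtracted against a no-enzyme control. Split samples were run with or without trimethyl phosphite reduction. Products were identified by C18 LC-MS/MS (qTOF), N = 3.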

h12-LOX [4] = target: T1, h12-LOX; experiment: Product analysis of h12-LOX reactions; type: biochemical
Method in brief: as §1

h15-LOX-1 [5] = target: T2, h15-LOX-1; conditions: h15-LOX-1 with AA, obtained previously ref 22; cited from earlier work
human platelets [6] = experiment: Ex vivo platelet incubation and lipidomics; type: cell-based; conditions: human platelets + DHA, with inhibitor; data not shown
human platelets [7] = experiment: Collagen-stimulated platelet aggregation; type: cell-based; conditions: 10 min incubation, collagen 0.25 μg/mL
Method in brief: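 Washed human platelets were isolated by serial centrifugation and resuspended in Tyrode's buffer at 3 × 10^8/mL. They were preincubated with test compound (1–10 μM) for 10 min at 37 °C, then stimulated with 0.25 μg/mL collagen while stirring at 1100 rpm. Maximum aggregation was read as the light-transmittance change, mean ± SEM of 3–5 independent experiments. Comparison versus vehicle used one-way ANOVA with Dunnett's test.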

h12-LOX [8] = target: T1, h12-LOX; experiment: Allosteric modulation of 14S-HpDHA epoxidation by h12-LOX; type: biochemical; conditions: 1 μM 14S-HpDHA
Method in brief: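 Recombinant human h15-LOX-1 (0.125 μM, 25 mM HEPES pH 7.5, 20 min) or h12-LOX (0.3 μM, pH 8.0, 1 h) reacted at room temperature with 1 μM 14S-HpDHA while oxylipin modulator was titrated (1–100 μM), or with 14S-HpDHA varied alone (1–50 μM). Products were reduced and analysed by LC-MS. Dehydration (epoxide) versus oxygenation product percentages were calculated, N = 3.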

[9] = substrate: CC/C=C\C/C=C\C/C=C\C/C=C\C/C=C\C/C=C\CCC(=O)O; experiment: purified protein, by the assay type
[10] = substrate: CCCCC/C=C\C/C=C\C/C=C\C/C=C\CCCC(=O)O; experiment: purified protein, by the assay type; conditions: other: h12-LOX + substrate, 25 mM HEPES pH 8.0, RT
[11] = h12-LOX + substrate, 25 mM HEPES pH 8.0, RT
[12] = h15-LOX-1 + substrate, 25 mM HEPES pH 7.5, RT
[13] = other: h15-LOX-1 + substrate, 25 mM HEPES pH 7.5, RT
[14] = other: h12-LOX + substrate, 25 mM HEPES pH 8.0, RT

Molecule: O=C(Nc1ccc(F)cc1Cl)c1n[nH]c(Cl)c1Cl [BLX-3887]
decrease of 14S-HDHA production (M2-polarized macrophages): 45%
decrease of maresin production (M2-polarized macrophages): 70%

Km (h12-LOX [1]; [11]): 210 ± 70 µM
kcat (h12-LOX [1]; [11]): 0.17 ± 0.03 s⁻¹
Km (h15-LOX-1 [2]; [12]): 18 ± 4 µM
kcat (h15-LOX-1 [2]; [12]): 0.57 ± 0.01 s⁻¹
fold difference of kcat/KM (h15-LOX-1 [2]): −13
Molecule: CC/C=C\C/C=C\C[C@H](O)/C=C/C=C\C/C=C\C/C=C\CCC(=O)O [14S-HDHA, 14S-hydroxy-4Z,7Z,10Z,12E,16Z,19Z-docosahexaenoic acid]

product profile: 11S-HpDHA (ω-12) (h15-LOX-1 [3]; h15-LOX-1 + 10 μM DHA, 1 min): 12% and 12 ± 1%
product profile: 14S-HpDHA (ω-9) (h15-LOX-1 [3]; h15-LOX-1 + 10 μM DHA, 1 min): 40 ± 1%
product profile: 17S-HpDHA (ω-6) (h15-LOX-1 [3]; h15-LOX-1 + 10 μM DHA, 1 min): 46% and 46 ± 1%
product profile: 11S-HpDHA (ω-12) (h12-LOX [4]; h12-LOX + 10 μM DHA, 1 min): 19% and 19 ± 3%
product profile: 14S-HpDHA (ω-9) (h12-LOX [4]; h12-LOX + 10 μM DHA, 1 min): 81% and 81 ± 3%
product profile: 17S-HpDHA (ω-6) (h12-LOX [4]; h12-LOX + 10 μM DHA, 1 min): <1.0%
14S-HpDHA product selectivity of h12-LOX greater than that of h15-LOX-1 (h12-LOX [4]; substrate DHA): 2 fold
14S-HpDHA biosynthetic flux (h12-LOX [1]; h12-LOX + DHA, B.F. = kcat/KM * % product): 11
fold difference of kcat/KM (h12-LOX [1]; h12-LOX, kcat/KM of enzyme with DHA set to 1 (Table 5)): 1.0
kcat/KM of h12-LOX greater than that of h15-LOX-1 (h12-LOX [1]; substrate DHA): 39 fold
fold difference of 14S-HpDHA biosynthetic flux (h15-LOX-1 [2]; h15-LOX-1 + DHA): 1.0
14S-HpDHA biosynthetic flux (h15-LOX-1 [2]; h15-LOX-1 + DHA, B.F. = kcat/KM * % product): 0.14
fold difference of kcat/KM (h15-LOX-1 [2]): 1.0
Molecule: CC/C=C\C/C=C\C/C=C\C/C=C\C/C=C\C/C=C\CCC(=O)O [DHA, docosahexaenoic acid]

product profile: ω-9 oxylipin 12S-HETE / 12S-HpETE (h15-LOX-1 [3]; h15-LOX-1 + AA): 10%
Molecule: CCCCC/C=C\C/C=C\C/C=C\C/C=C\CCCC(=O)O [AA, arachidonic acid]
Km (h15-LOX-1 [5]): 2.7 ± 0.3 µM
kcat (h15-LOX-1 [5]): 5.3 ± 0.4 s⁻¹

Molecule: COc1cccc(CNc2ccc(S(=O)(=O)Nc3nc4ccccc4s3)cc2)c1O [ML355]
reduction of 14S-HDHA and 11S-HDHA production (human platelets [6]): approximately 70%

Molecule: CC/C=C\C/C=C\C[C@H](O)/C=C/C=C\C=C\[C@@H](O)C/C=C\CCC(=O)O [7S,14S-EZE-diHDHA, 7S,14S-dihydroxy-4Z,8E,10Z,12E,16Z,19Z-docosahexaenoic acid]
concentration required to completely inhibit platelet aggregation (human platelets [7]): 5 to 10 µM

allosteric effect on epoxidation (h12-LOX [8]; titration of modulator): no allosteric effect
Molecule: CCCCC/C=C\C[C@H](O)/C=C/C=C\C/C=C\CCCC(=O)O [12S-HETE, 12S-hydroxy-5Z,8Z,10E,14Z-eicosatetraenoic acid, reference compound]

epoxidation product at end of titration (h12-LOX [8]; titration with modulator, 72.0% at start): 5.0%
Molecule: CC/C=C\C/C=C\C[C@H](O)/C=C/C=C\C/C=C\CCCCCC(=O)O [14S-HDPAω-3, 14S-hydroxy-7Z,10Z,12E,16Z,19Z-docosapentaenoic acid]

Molecule: CCCCC/C=C\C[C@H](O)/C=C/C=C\CCCCCCC(=O)O [12S-HETrE, 12S-hydroxy-8Z,10E,14Z-eicosatrienoic acid, reference compound]
concentration required to completely inhibit platelet aggregation (human platelets [7]): 5 to 10 µM

Molecule: CC/C=C\C/C=C\C[C@H](O)\C=C/C=C/C=C/[C@H](O)C/C=C\CCC(=O)O [MaR-1, 7R,14S-dihydroxy-4Z,8E,10E,12Z,16Z,19Z-docosahexaenoic acid, reference compound]
concentration required to completely inhibit platelet aggregation (human platelets [7]): 5 to 10 µM

B1: h15-LOX-1 (Homo sapiens) (protein)
chain: MGLYRIRVSTGASLYAGSNNQVQLWLVGQHGEAALGKRLWPARGKETELKVEVPEYLGPLLFVKLRKRHLLKDDAWFCNWISVQGPGAGDEVRFPCYRWVEGNGVLSLPEGTGRTVGEDPQGLFQKHREEELEERRKLYRWGNWKDGLILNMAGAKLYDLPVDERFLEDKRVDFEVSLAKGLADLAIKDSLNVLTCWKDLDDFNRIFWCGQSKLAERVRDSWKEDALFGYQFLNGANPVVLRRSAHLPARLVFPPGMEELQAQLEKELEGGTLFEADFSLLDGIKANVILCSQQHLAAPLVMLKLQPDGKLLPMVIQLQLPRTGSPPPPLFLPTDPPMAWLLAKCWVRSSDFQLHELQSHLLRGHLMAEVIVVATMRCLPSIHPIFKLIIPHLRYTLEINVRARTGLVSDMGIFDQIMSTGGGGHVQLLKQAGAFLTYSSFCPPDDLADRGLLGVKSSFYAQDALRLWEIIYRYVEGIVSLHYKTDVAVKDDPELQTWCREITEIGLQGAQDRGFPVSLQARDQVCHFVTMCIFTCTGQHASVHLGQLDWYSWVPNAPCTMRLPPPTTKDATLETVMATLPNFHQASLQMSITWQLGRRQPVMVAVGQHEEEYFSGPEPKAVLKKFREELAALDKEIEIRNAKLDMPYEYLRPSVVENSVAI
Km [9, 13]: 6.7 ± 3 µM
kcat [9, 13]: 2.4 ± 0.6 s⁻¹
kcat/Km [9, 13]: 360000 ± 100000 M⁻¹ s⁻¹

B2: h12-LOX (Homo sapiens) (protein)
chain: MGRYRIRVATGAWLFSGSYNRVQLWLVGTRGEAELELQLRPARGEEEEFDHDVAEDLGLLQFVRLRKHHWLVDDAWFCDRITVQGPGACAEVAFPCYRWVQGEDILSLPEGTARLPGDNALDMFQKHREKELKDRQQIYCWATWKEGLPLTIAADRKDDLPPNMRFHEEKRLDFEWTLKAGALEMALKRVYTLLSSWNCLEDFDQIFWGQKSALAEKVRQCWQDDELFSYQFLNGANPMLLRRSTSLPSRLVLPSGMEELQAQLEKELQNGSLFEADFILLDGIPANVIRGEKQYLAAPLVMLKMEPNGKLQPMVIQIQPPNPSSPTPTLFLPSDPPLAWLLAKSWVRNSDFQLHEIQYHLLNTHLVAEVIAVATMRCLPGLHPIFKFLIPHIRYTMEINTRARTQLISDGGIFDKAVSTGGGGHVQLLRRAAAQLTYCSLCPPDDLADRGLLGLPGALYAHDALRLWEIIARYVEGIVHLFYQRDDIVKGDPELQAWCREITEVGLCQAQDRGFPVSFQSQSQLCHFLTMCVFTCTAQHAAINQGQLDWYAWVPNAPCTMRMPPPTTKEDVTMATVMGSLPDVRQACLQMAISWHLSRRQPDMVPLGHHKEKYFSGPKPKAVLNQFRTDLEKLEKEITARNEQLDWPYEYLKPSCIENSVTI
Km [9, 14]: 0.90 ± 0.06 µM
kcat [9, 14]: 13 ± 0.2 s⁻¹
kcat/Km [9, 14]: 1.4e+07 ± 800000 M⁻¹ s⁻¹
Km [10]: 0.95 ± 0.1 µM
kcat [10]: 18 ± 0.8 s⁻¹
kcat/Km [10]: 1.9e+07 ± 2e+06 M⁻¹ s⁻¹
